# Measured values: ChEMBL document CHEMBL4304770, “Discovery of Irreversible Inhibitors Targeting Histone Methyltransferase, SMYD3” (ACS Med Chem Lett, 2019)
# Activity calls are given as the source filed them. No cut-off for these calls is given here.
# Legend:
# [1] = molecular target: T1, Histone-lysine N-methyltransferase SMYD3 (Homo sapiens, UniProt Q9H7B4); test: Inhibition of SMYD3 (unknown origin) using MAP3K2 peptide as substrate pretreated for 30 mins followed by substrate addition and measured after 30 mins by MTase Glo reagent based luminescence assay
# T1 sequence (Q9H7B4 whole entry): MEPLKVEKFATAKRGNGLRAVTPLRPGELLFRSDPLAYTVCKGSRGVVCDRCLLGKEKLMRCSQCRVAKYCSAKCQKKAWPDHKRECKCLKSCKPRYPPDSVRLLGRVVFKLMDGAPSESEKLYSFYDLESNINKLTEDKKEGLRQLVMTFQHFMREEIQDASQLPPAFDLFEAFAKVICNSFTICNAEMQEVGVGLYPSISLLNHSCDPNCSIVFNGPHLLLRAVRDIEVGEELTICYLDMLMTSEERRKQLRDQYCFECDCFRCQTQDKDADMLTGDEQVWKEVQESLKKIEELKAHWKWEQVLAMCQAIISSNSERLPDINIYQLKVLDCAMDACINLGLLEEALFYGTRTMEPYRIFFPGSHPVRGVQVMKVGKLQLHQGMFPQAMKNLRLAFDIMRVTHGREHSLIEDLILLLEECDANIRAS
# In short: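 SMYD3 IC50 values taken as mean of duplicate experiments.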
# [2] = Metabolic stability in mouse liver microsomes assessed as half life preincubated for 5 mins followed by NADPH addition measured upto 60 mins by LC-MS/MS analysis; assay type: ADME, Microsome
# [3] = Apparent intrinsic clearance in human liver microsomes measured upto 60 mins by LC-MS/MS analysis; assay type: ADME, Microsome; conditions: 1 h
# [4] = Metabolic stability in human liver microsomes assessed as half life preincubated for 5 mins followed by NADPH addition measured upto 60 mins by LC-MS/MS analysis; assay type: ADME, Microsome
# [5] = Apparent intrinsic clearance in mouse liver microsomes measured upto 60 mins by LC-MS/MS analysis; assay type: ADME, Microsome; conditions: 1 h
# [6] = molecular target: T2, Histone-lysine N-methyltransferase SMYD3 (Homo sapiens) (UniProt Q9H7B4); test: Inhibition of SMYD3 in human HepG2 cells assessed as decrease in MAP3K2 methylation at 20 uM incubated for 24 hrs by cIEF based immunoassay relative to control; assay type: cell-based
# T2 sequence (whole entry): T1 sequence (Q9H7B4 whole entry)
# In short: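 HepG2 cells exposed to 20 μM for 24 h, DMSO control. MAP3K2-me2/me3 quantified by capillary isoelectric focusing in a nanofluidic proteomic immunoassay. Levels expressed relative to DMSO-treated cells.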
# [7] = molecular target: T2, Histone-lysine N-methyltransferase SMYD3 (Homo sapiens); test: Inhibition of SMYD3 in human HepG2 cells assessed as inhibition of cell proliferation incubated for 3 days by CellTiter-Glo luminescent assay; assay type: cell-based
# [8] = molecular target: T2, Histone-lysine N-methyltransferase SMYD3 (Homo sapiens); test: Inhibition of SMYD3 in human HepG2 cells assessed as inhibition of anchorage-independent colony formation in 3D culture cells incubated for 1 to 2 weeks by thiazolyl blue tetrazolium bromide based; assay type: cell-based
# [9] = GSH reactivity in pH 7.4 phosphate buffer assessed as pseudo first -order rate constant at 0.25 mM in presence of glutathione by HPLC-MS analysis; assay type: physicochemical; conditions: pH 7.4, 250 µM
# [10] = molecular target: T1, Histone-lysine N-methyltransferase SMYD3; test: Irreversible inhibition of SMYD3 (unknown origin) using MAP3K2 peptide as substrate pretreated for 5 mins followed by substrate addition and measured after 60 mins by MTase Glo reagent based luminescence assay
# [11] = molecular target: T2, Histone-lysine N-methyltransferase SMYD3 (Homo sapiens); test: Irreversible inhibition of SMYD3 (unknown origin) using MAP3K2 peptide as substrate assessed as Kinact pretreated for 5 mins followed by substrate addition and measured after 60 mins by MTase Glo reagent based luminescence assay
# [12] = molecular target: T2, Histone-lysine N-methyltransferase SMYD3 (Homo sapiens); test: Irreversible inhibition of SMYD3 (unknown origin) using MAP3K2 peptide as substrate assessed as kinact/Ki ratio pretreated for 5 mins followed by substrate addition and measured after 60 mins by MTase Glo reagent based luminescence assay
# [13] = Apparent permeability across basolateral to apical side in human Caco2 cells by LC-MS/MS analysis; assay type: ADME, cell-based; conditions: Caco-2
# [14] = Apparent permeability across apical to basolateral side in human Caco2 cells by LC-MS/MS analysis; assay type: ADME, cell-based; conditions: Caco-2
# HepG2 = test: Downregulation of SMYD3 in human HepG2 cells at 5 to 20 uM incubated for 24 hrs by Western blot analysis; assay type: functional
# In short: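 SMYD3 protein in HepG2 cells probed by Western blot after exposure at 5 and 20 μM, with DMSO control for comparison.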
Structure (SMILES),IC50 [1] [µM],half-life [2] [min],CLH(app) [3] [uL/min/mL],half-life [4] [min],CLH(app) [5] [uL/min/mL],other results
NCCCC(=O)N1CCN(C(=O)c2ccc3c(Cl)c4c(nc3c2)CCCC4)CC1,> 750,–,–,–,–,–
CCCCOC(=O)N1CCN(C(=O)c2ccc3c(Cl)c4c(nc3c2)CCCC4)CC1,0.36,–,–,–,–,–
CCCOC(=O)N1CCN(C(=O)c2ccc3c(Cl)cc(-c4ccc(C)cc4)nc3c2)CC1,0.37,41,26,36,22,–
COC(=O)N1CCN(C(=O)c2ccc3c(Cl)c4c(nc3c2)CCCC4)CC1,123,–,–,–,–,–
CCCOC(=O)N1CCN(C(=O)c2ccc3c(Cl)c4c(nc3c2)CCCC4)[C@H](C)C1,0.25,–,–,–,–,–
NCCOC(=O)N1CCN(C(=O)c2ccc3c(Cl)c4c(nc3c2)CCCC4)CC1,132,–,–,–,–,–
CCCOC(=O)N1CCN(C(=O)c2ccc3ccc(-c4ccccc4)nc3c2)C[C@H]1C,> 250,–,–,–,–,inhibition [6]: inactive; GI50 [7]: 60.8 µM; GI50 [8]: > 10 µM
CCCOC(=O)N1CCN(C(=O)c2ccc3c(Cl)cc(-c4ccc(OC)cc4)nc3c2)CC1,–,22,32,28,43,GI50 [7]: > 100 µM
C=CC(=O)Nc1cccc(OC)c1,–,–,–,–,–,K [9]: 3.4 ×10⁻³ /min
CCCOC(=O)N1CCN(C(=O)c2ccc3c(Cl)cc(-c4ccccc4)nc3c2)CC1,0.3,13,28,33,70,GI50 [7]: > 100 µM; Ki [10]: 3.9 µM; Kinact [11]: 0.193 min⁻¹; Ratio [12]: 833 M⁻¹ s⁻¹
CCOC(=O)N1CCN(C(=O)c2ccc3c(Cl)c4c(nc3c2)CCC4)CC1,30.5,–,–,–,–,–
CCOC(=O)N1CCN(C(=O)c2ccc3c(Cl)c4c(nc3c2)CCCC4)CC1,4.78,4,107,9,245,GI50 [7]: > 100 µM
CCCOC(=O)N1CCN(C(=O)c2ccc3c(Cl)c4c(nc3c2)CCCC4)[C@@H](C)C1,0.14,–,–,–,–,–
CCOC(=O)N1CCN(C(=O)c2ccc3c(Cl)c4c(nc3c2)CCCCC4)CC1,20.4,–,–,–,–,–
CCCOC(=O)N1CCN(C(=O)c2ccc3c(Cl)c4c(nc3c2)CCCC4)C(C)C1 (racemic),–,–,–,–,–,K [9]: 0.8 ×10⁻³ /min
CCCOC(=O)N1CCN(C(=O)c2ccc3c(Cl)cc(-c4ccc(C(=O)NC)cc4)nc3c2)CC1,–,46,53,17,20,GI50 [7]: > 100 µM; Ki [10]: 3.06 µM; Kinact [11]: 0.127 min⁻¹; Ratio [12]: 692 M⁻¹ s⁻¹
CCCOC(=O)N1CCN(C(=O)c2ccc3c(Cl)ccnc3c2)CC1,–,1,23,40,750,–
CCCOC(=O)N1CCN(C(=O)c2ccc3c(Cl)c4c(nc3c2)CC(CN)CC4)CC1 (stereo not drawn),–,–,–,–,–,Papp B→A [13]: 16.2 ×10⁻⁶ cm/s; Papp A→B [14]: 4.43 ×10⁻⁶ cm/s
CCCOC(=O)N1CCN(C(=O)c2ccc3c(Cl)cc(-c4ccccc4)nc3c2)C[C@H]1C,0.17,16,43,21,58,inhibition [6]: 55%; GI50 [7]: 24.4 µM; GI50 [8]: 0.79 µM
CCCOC(=O)N1CCN(C(=O)c2ccc3c(Cl)c4c(nc3c2)CCCC4)CC1,0.37,–,–,–,–,–
CCCOC(=O)N1CCN(C(=O)c2ccc3c(Cl)c4c(nc3c2)CC(CN)CC4)[C@@H](C)C1 (stereo partly drawn),0.067,–,–,–,–,K [9]: 0.5 ×10⁻³ /min
CCOC(=O)N1CCN(C(=O)c2ccc3cc4c(nc3c2)CCCC4)CC1,> 750,–,–,–,–,–
CCOC(=O)N1CCN(C(=O)c2ccc3c(C)c4c(nc3c2)CCCC4)CC1,> 750,–,–,–,–,–
CCCOC(=O)N1CCN(C(=O)c2ccc3c(Cl)cc(-c4ccc(C5(N)CC5)cc4)nc3c2)C[C@H]1C,0.0117,52,20,35,13,inhibition [6]: 66%; GI50 [7]: 17.7 µM; GI50 [8]: 1.04 µM; Ki [10]: 0.44 µM; Kinact [11]: 0.055 min⁻¹; Ratio [12]: 2110 M⁻¹ s⁻¹; inhibition (INH) (HepG2): 50%
